In ChEMBL document CHEMBL1141552, “Synthesis and antitubercular activity of 7-(R)- and 7-(S)-methyl-2-nitro-6-(S)-(4-(trifluoromethoxy)benzyloxy)-6,7-dihydro-5H-imidazo[2,1-b][1,3]oxazines, analogues of PA-824” (Bioorg Med Chem Lett, 2008):

What was measured:
Format in all cases: functional
[1] = test system: Mycobacterium tuberculosis; assay: Antitubercular activity against Mycobacterium tuberculosis H37Rv 5A1 nitroreductase mutant
Procedure, shortened: (§1)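 Broth dilution MIC99 against Mtb H37Rv (ATCC 27294) and its H37Rv mutants under aerobic conditions. Compound stocks were made in DMSO at 20 mM.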

[2] = test system: Mycobacterium tuberculosis; assay: Antitubercular activity against Mycobacterium tuberculosis H37Rv T2 nitroreductase mutant; procedure, shortened: as §1
[3] = test system: Mycobacterium tuberculosis; assay: Antitubercular activity against Mycobacterium tuberculosis H37Rv T3 nitroreductase mutant; procedure, shortened: as §1

Measured: MIC

C[C@H]1Oc2nc([N+](=O)[O-])cn2C[C@@H]1OCc1ccc(OC(F)(F)F)cc1
>100 µM: [1] | [2] | [3]

C[C@@H]1Oc2nc([N+](=O)[O-])cn2C[C@@H]1OCc1ccc(OC(F)(F)F)cc1
>100 µM: [1] | [2] | [3]

O=[N+]([O-])c1cn2c(n1)OC[C@@H](OCc1ccc(OC(F)(F)F)cc1)C2 [PRETOMANID]
>100 µM: [1] | [2] | [3]
